Kir21 inh: inhibitors of mouse Kir2.1 inward-rectifier potassium channel. 0.85% of 310,000 active. HEK293-Kir2.1, FluxOR thallium flux fluorescence; active compounds read low. B-score at 10 µM. AID 1672, 2009. Inward rectifier potassium channel 2 (Mus musculus), P35561;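 active means fluorescence ratio B-score at or below minus 3 SD of library scores, with starting-brightness B-score within 2 SD, cut at about -4.2 in these data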;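 further: channel flux triggered by added potassium and thallium sulfate stimulus; B-score of peak minus minimum fluorescence over baseline after thallium stimulus; more negative B-score means stronger Kir2.1 block with less thallium influx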
KCNQ1 block: inhibitors of human KCNQ1 channel, primary screen, cell-based, thallium flux, high-throughput; Potassium voltage-gated channel subfamily KQT member 1 (Homo sapiens), P51787; CHO-K1 KCNQ1, FluxOR thallium flux fluorescence; active compounds read high; B-score at 10 µM; 1.3% of 310,000 active; AID 2642, 2010;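 active means compounds whose thallium flux B-score, printed positive for inhibition, exceeds three library SD while starting fluorescence stays within three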;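 further: channel opened by potassium depolarization with thallium stimulus after 20 min compound exposure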
KCNQ1 pot: potentiators or activators of KCNQ1 channel, primary screen, cell-based, thallium flux, high-throughput; AID 2648, 2010; B-score at 10 µM; 0.35% of 310,000 active; CHO-K1 KCNQ1, thallium flux FluxOR fluorescence; active compounds read high; Potassium voltage-gated channel subfamily KQT member 1 (Homo sapiens), P51787;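 active means fluorescence ratio B-score, a plate-corrected score, at least three library SD, with initial intensity B-score within 5 SD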
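Assay system: CHO-K1 cells stably expressing KCNQ1. Medium: assay buffer for compound exposure, DMSO matched across wells. Timing: 37 °C overnight plating, 90-min dark dye load, 20-min compound pretreatment. Signal: kinetic FluxOR fluorescence, 10 s baseline plus 110 s post-stimulus.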
hERG rescue: hERG rescue from dofetilide block, primary screen, cell-based, CHO-hERG, FluxOR thallium flux, dofetilide IC70; Voltage-gated inwardly rectifying potassium channel KCNH2 (Homo sapiens), Q12809; dofetilide IC70 present; activation (rescue from dofetilide block), less the hit threshold, % at 10 µM; 0.51% of 310,000 active; AID 1511, 2009;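 active means activation above the mean of controls blocked by dofetilide plus 5 SD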;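 further: thallium influx through hERG after potassium depolarization seen as dye fluorescence rise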
KCNK9 block: KCNK9 potassium channel inhibitors, primary screen, HEK293 cells, thallium flux. Potassium channel subfamily K member 9 (Homo sapiens), Q9NPC2. FluxOR thallium flux fluorescence; active compounds read low. B-score at 10 µM. 1.2% of 310,000 active. AID 488922, 2010;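 active means ratio B-score over 3 SD below the library mean, with starting fluorescence within 5 SD of its mean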;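 further: negative B-score means less thallium flux so channel inhibition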
KCNK3 inh: human KCNK3 channel inhibitors, primary screen, CHO cells, FluxOR thallium flux, B-score. Potassium channel subfamily K member 3 (Homo sapiens), O14649. FluxOR fluorescence; active compounds read low. B-score at 10 µM. 0.84% of 340,000 active. AID 602410, 2012;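 active means B-score under library mean minus 4 SD, starting fluorescence ratio at most library mean plus 5 SD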;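 further: more negative B-score means stronger inhibition of thallium flux through KCNK3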
KCNQ1 inh valid: KCNQ1 potassium channel inhibitors, confirmation, cell-based, Tl flux, duplicate; shares compounds with KCNQ1 block; KCNQ1 cell line, FluxOR thallium flux fluorescence; inhibition, % at 10 µM; 93% of 1,600 active; AID 588353, 2011;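 active means primary screen active, with duplicate mean exceeding buffer control mean plus 3 SD of buffer wells, cut at about 28% in these data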;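 further: 0% = buffer control ratio and 100% = XE991 inhibitor control ratio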
CHO KCNQ1 ctr: thallium flux effects in parental CHO cells, counter-screen for KCNQ1 inhibitor project, cell-based, Tl flux | shares compounds with KCNQ1 block | parental CHO-K1, FluxOR thallium flux fluorescence ratio; active compounds read low; zero means no signal rise above baseline | AID 588366, 2011 | fluorescence ratio (Tl flux) at 10 µM | 21% of 1,600 active;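 active means mean of duplicate thallium-flux fluorescence ratios in parental host cells more than 5 SD below the buffer control mean, cut at about 0.38 in these data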;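 further: ratio is peak minus minimum fluorescence divided by baseline fluorescence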
KCNQ1 APC inh: KCNQ1 channel inhibitors, confirmation, orthogonal assay, cell-based, automated electrophysiology; shares compounds with KCNQ1 block; KCNQ1-CHO cells, automated patch clamp current; calls only at 10 µM; 20% of 490 active;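 active means KCNQ1 current drop exceeding 3 SD of negative control wells, seen in both duplicate runs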;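 further: steady state current during a 2 s step from -80 to +40 mV; negative values mean current inhibition and positive values mean potentiation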
KCNQ2 spec: KCNQ2 channel inhibition, selectivity assay for KCNQ1 inhibitor project, cell-based; shares compounds with KCNQ1 block; KCNQ2 cells, FluxOR thallium flux fluorescence; inhibition, % at 10 µM; 71% of 1,600 active;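 active means mean percent inhibition of the KCNQ2 thallium signal more than 5 SD above the buffer-only control wells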;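 further: KCNQ2 expressed in CHO cells; 0% = buffer control wells and 100% = XE-991 inhibitor control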
Target sequence (O88943 whole entry, looked up): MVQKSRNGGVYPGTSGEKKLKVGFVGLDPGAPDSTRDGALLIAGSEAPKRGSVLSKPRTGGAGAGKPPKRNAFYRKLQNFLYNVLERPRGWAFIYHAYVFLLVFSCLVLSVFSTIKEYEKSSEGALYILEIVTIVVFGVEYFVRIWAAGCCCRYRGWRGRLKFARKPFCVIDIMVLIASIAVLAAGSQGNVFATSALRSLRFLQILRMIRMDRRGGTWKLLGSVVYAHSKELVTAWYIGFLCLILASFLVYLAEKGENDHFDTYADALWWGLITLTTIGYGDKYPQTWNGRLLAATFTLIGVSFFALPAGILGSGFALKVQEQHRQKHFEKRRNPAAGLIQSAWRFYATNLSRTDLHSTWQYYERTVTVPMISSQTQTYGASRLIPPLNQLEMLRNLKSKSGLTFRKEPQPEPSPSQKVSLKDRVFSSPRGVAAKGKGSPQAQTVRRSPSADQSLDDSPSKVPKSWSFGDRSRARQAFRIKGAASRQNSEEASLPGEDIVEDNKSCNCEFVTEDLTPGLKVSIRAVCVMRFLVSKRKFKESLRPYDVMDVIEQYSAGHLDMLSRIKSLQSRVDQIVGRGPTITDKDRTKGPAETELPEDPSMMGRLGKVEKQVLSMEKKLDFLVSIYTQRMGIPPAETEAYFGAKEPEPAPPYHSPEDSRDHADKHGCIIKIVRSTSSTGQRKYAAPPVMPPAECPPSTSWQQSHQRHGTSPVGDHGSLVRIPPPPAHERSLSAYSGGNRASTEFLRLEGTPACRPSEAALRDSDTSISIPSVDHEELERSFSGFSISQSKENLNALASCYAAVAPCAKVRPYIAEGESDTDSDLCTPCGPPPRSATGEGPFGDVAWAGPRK
KCNQ1-KCNE1 inh: KCNQ1/KCNE1 channel inhibition, selectivity assay for KCNQ1 inhibitor project, CHO-K1 cells, thallium flux, FluxOR; shares compounds with KCNQ1 block; FluxOR thallium flux fluorescence; inhibition, % at 10 µM; 77% of 1,600 active;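 active means mean percent inhibition of duplicate wells above the buffer-only control mean plus 3 SD of those controls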;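 further: 0% = buffer only wells and 100% = XE-991 inhibitor control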
Starred values were filed as active, the others as inactive; i = inactive; · = no result shown. Compounds with a hit are over-represented: about 3.7% of the library has one in this group of screens.

SMILES	Kir21 inh	KCNQ1 block	KCNQ1 pot	hERG rescue	KCNK9 block	KCNK3 inh	KCNQ1 inh valid	CHO KCNQ1 ctr	KCNQ2 spec	KCNQ1-KCNE1 inh	others
O=CNC1c2ccccc2CCc2ccccc21	·	·	·	·	·	i	·	·	·	·
S=C(NCc1cccs1)Nc1cc(Cl)cc(Cl)c1	1.85	6*	i	-10.4	i	i	33.5*	0.537	77.7%*	i
CCc1ccccc1NC(=O)c1cc([N+](=O)[O-])ccc1N1CCOCC1	-0.24	i	i	-5.1	i	i	·	·	·	·
N#C/C(=C/c1ccc(-c2ccc([N+](=O)[O-])cc2)o1)c1nnc(N2CCOCC2)n1-c1ccccc1	·	·	·	·	·	i	·	·	·	·
CNc1nc(-c2ccccc2)[n+](-c2ccc(C)cc2)s1	-3.75	i	i	-7.2	i	i	·	·	·	·
Cc1nc2ccc(NS(=O)(=O)c3ccc(C)c(C)c3)cc2s1	-0.02	7*	i	-7.1	i	i	68.5*	0.524	i	i
COc1ccc(S(=O)(=O)NC2CC(C)(C)NC(C)(C)C2)c2ccccc12	-2.19	i	i	-5.1	i	i	·	·	·	·
Cc1nc2cc(-c3cccc(F)c3)nn2c(C)c1CCC(=O)NC(C)CCc1ccco1 (centres undefined)	2.29	i	i	-4.3	i	i	·	·	·	·
Cc1cc(=O)oc2c(C)c(OC(C)C(=O)NCc3ccccn3)ccc12 (centres undefined)	-0.13	i	i	-11.0	i	i	·	·	·	·
S=C(NCCc1ccccc1)NCc1cccc(Cl)c1	-2.2	9*	i	-5.2	i	i	62.0*	0.506	104.0%*	46.5%*
COc1ccc(C(=O)NC(=S)N2CCCCC2)cc1	2.08	i	i	-2.2	i	i	·	·	·	·
Clc1ccc2[nH]c(-c3ccccc3)cc2c1	-0.05	9*	i	-3.0	i	i	131.0*	0.516	92.0%*	132.0%*	KCNQ1 APC inh=i
c1csc(-c2nnc(NC3CCCCC3)c3ccccc23)c1	0.67	10*	i	-19.1	i	i	52.5*	0.551	68.7%*	51.0%*
O=C(Nc1ccc(N2CCN(C(=O)c3ccco3)CC2)c(Cl)c1)c1cc2ccccc2o1	0.62	6*	i	-18.1	i	i	78.5*	0.412	108.3%*	142.0%*
N#Cc1ccccc1NC(=O)C1SC(=Nc2ccccc2)C(C(=O)Nc2ccc(Cl)cc2)=C1N (centres undefined)	0.93	10*	i	-20.9	i	i	112.5*	0.429	97.3%*	82.0%*	KCNQ1 APC inh=i
COc1ccc(C(=O)C[n+]2cccc(C)c2C)cc1[N+](=O)[O-]	1.21	i	i	-14.2	i	i	·	·	·	·
C=CCn1c(/N=C/c2ccc(N(C)C)cc2)nc2ccccc21	-0.04	i	i	-17.7	i	i	·	·	·	·
CCc1cc(C(c2ccc(F)cc2)N2CCOCC2)c(NC(=O)c2ccccc2)s1 (centres undefined)	1.19	10*	i	-6.7	i	i	100.0*	0.366*	99.3%*	154.5%*
O=S(=O)(c1ccc2nc(Nc3ccccc3)ccc2c1)N1CCCCC1	-1	i	i	-15.5	i	i	·	·	·	·
Cc1ccccc1NC(NC(=O)c1cccs1)C(Cl)(Cl)Cl (centres undefined)	-1.71	13*	i	-10.3	i	i	120.5*	0.429	i	114.5%*	KCNQ1 APC inh=i
Cc1ccc(C)c(S(=O)(=O)N2CCN(C(=O)c3cc(-c4cccs4)nn3-c3ccccc3)CC2)c1	-0.02	9*	i	-14.6	i	i	0.0	0.453	78.7%*	46.5%*
CCN(CC)C(=O)Cn1c(=O)oc2ccccc21	-0.04	i	i	0.5	i	i	·	·	·	·
Cn1ncc(Br)c1NC(=O)Nc1ccc(OC(F)(F)F)cc1	-0.06	8*	i	-11.6	i	i	79.0*	0.495	132.0%*	i
Cc1cc(N2CCN(C)CC2)ccc1NC(=O)c1cccc(S(=O)(=O)N2CCc3ccccc3C2)c1	-1.06	7*	i	-8.1	i	i	0.0	0.553	66.0%*	i
Cc1cccc(NS(=O)(=O)c2ccc(C)c(C(=O)N(C)C3CCN(C)CC3)c2)c1	·	·	·	·	·	i	·	·	·	·
SMILES	Kir21 inh	KCNQ1 block	KCNQ1 pot	hERG rescue	KCNK9 block	KCNK3 inh	KCNQ1 inh valid	CHO KCNQ1 ctr	KCNQ2 spec	KCNQ1-KCNE1 inh	others
Cc1cccc(C)c1OCc1cc(C(=O)N2CCC(C3CCCCC3)C2)no1 (centres undefined)	-0.44	7*	i	-7.3	i	i	69.0*	0.444	i	109.5%*
CC(C)(C)C1CCC2(CC1)C(C#N)=C(SCC(=O)NC1CCCCC1)NC(=O)C2C#N (centres undefined)	-1.9	9*	i	-7.1	i	i	71.5*	0.422	72.0%*	i
O=C(Nc1ccc(Br)c(C(F)(F)F)c1)c1ccccc1	-1.49	6*	i	-14.2	-7.74*	i	125.0*	0.396	136.7%*	109.5%*	KCNQ1 APC inh=i
O=C(NC1CCSc2ccccc21)c1cccc(Br)c1 (centres undefined)	-0.14	7*	i	-6.5	i	i	31.5*	0.551	82.7%*	33.5%*
c1ccc(OCCOCCN2CCc3ccccc3C2)cc1	0.09	i	i	-7.9	i	i	·	·	·	·
CN(C)CCNC(=O)c1ccc(Sc2ccc(Br)cc2)c([N+](=O)[O-])c1	-1.66	15*	i	-20.0	i	i	0.0	0.495	i	i

Screening data deposited in PubChem by Johns Hopkins Ion Channel Center.
